Assay results reported in ChEMBL document CHEMBL1151692, “Substituted hippurates and hippurate analogs as substrates and inhibitors of peptidylglycine alpha-hydroxylating monooxygenase (PHM)” (Bioorg Med Chem, 2008).
Where a SMILES comes first, the peptide text is derived from it. [ ]: non-standard residue; d: D form. The star is where a group is joined. Dansyl = CN(C)c1cccc2c(S(=O)(=O)*)cccc12; pGlu = O=C1CC[C@@H](C(=O)O)N1; Boc = CC(C)(C)OC(=O)*; Bz = O=C(c1ccccc1)*; ClAc = O=C(CCl)*; NHOH = ON*

Legend:
[1] = molecular target: T1, Peptidylglycine alpha-amidating monooxygenase (Rattus norvegicus) (UniProt P14925); experiment: Activity of rat recombinant peptidylglycine alpha-amidating monooxygenase assessed as stimulation of oxygen consumption
T1 sequence (whole entry): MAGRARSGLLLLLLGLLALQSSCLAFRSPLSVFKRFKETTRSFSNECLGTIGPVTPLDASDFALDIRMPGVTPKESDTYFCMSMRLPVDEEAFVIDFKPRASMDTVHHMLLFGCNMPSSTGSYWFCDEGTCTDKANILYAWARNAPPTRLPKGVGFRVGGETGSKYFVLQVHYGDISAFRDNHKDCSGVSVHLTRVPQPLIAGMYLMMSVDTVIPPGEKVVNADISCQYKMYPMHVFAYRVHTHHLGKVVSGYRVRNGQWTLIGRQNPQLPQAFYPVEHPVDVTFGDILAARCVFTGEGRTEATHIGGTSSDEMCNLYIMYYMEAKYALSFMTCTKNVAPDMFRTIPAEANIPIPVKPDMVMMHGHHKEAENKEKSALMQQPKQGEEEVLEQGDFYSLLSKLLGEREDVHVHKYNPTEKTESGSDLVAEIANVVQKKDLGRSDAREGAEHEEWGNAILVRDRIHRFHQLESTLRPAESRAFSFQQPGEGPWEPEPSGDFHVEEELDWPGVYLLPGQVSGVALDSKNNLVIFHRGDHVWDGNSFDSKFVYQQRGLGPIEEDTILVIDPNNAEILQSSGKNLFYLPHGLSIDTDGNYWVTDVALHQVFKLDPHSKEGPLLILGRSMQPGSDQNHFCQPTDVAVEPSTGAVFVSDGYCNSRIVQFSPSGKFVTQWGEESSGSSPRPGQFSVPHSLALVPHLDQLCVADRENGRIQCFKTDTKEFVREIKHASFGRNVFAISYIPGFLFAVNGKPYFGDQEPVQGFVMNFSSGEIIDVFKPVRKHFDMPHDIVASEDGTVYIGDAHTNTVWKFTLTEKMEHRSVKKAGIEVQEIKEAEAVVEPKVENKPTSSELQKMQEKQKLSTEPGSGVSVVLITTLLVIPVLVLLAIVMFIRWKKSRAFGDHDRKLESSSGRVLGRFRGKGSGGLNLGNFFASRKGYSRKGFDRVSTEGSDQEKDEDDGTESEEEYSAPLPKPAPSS

[2] = molecular target: T1, Peptidylglycine alpha-amidating monooxygenase (Rattus norvegicus); experiment: Ratio of Vm(app) to Km(app) for rat recombinant peptidylglycine alpha-amidating monooxygenase
Procedure, shortened: (§1)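 Recombinant rat type A medullary thyroid carcinoma PAM (bifunctional), 15–50 μg, in 100 mM MES/NaOH pH 6.0, 30 mM NaCl, 1% ethanol, 0.001% Triton X-100, 10 μg/mL catalase, 1.0 μM Cu(NO3)2, 5.0 mM ascorbate, ~200 μM O2, 37 °C. Substrate generally 0.3–5.0 KM,app. Initial O2 consumption rates read by oxygen monitor and fit to Michaelis–Menten.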

[3] = molecular target: T1, Peptidylglycine alpha-amidating monooxygenase (Rattus norvegicus); experiment: Ratio of Vm(app) to Km(app) for rat recombinant peptidylglycine alpha-amidating monooxygenase relative to hippuric acid; procedure, shortened: as §1
[4] = molecular target: peptidylglycine alpha-amidating monooxygenase (Rattus norvegicus) (UniProt P14925); experiment: Inhibition of rat peptidylamidoglycolate lyase assessed as ascorbate-independent dealkylation of alpha-hydroxy-hipurate; parameters: concentration or dose not given beside the values; settings: for inhibition: concentration not given here
[5] = molecular target: T1, Peptidylglycine alpha-amidating monooxygenase (Rattus norvegicus); experiment: Inhibition of rat recombinant peptidylglycine alpha-amidating monooxygenase assessed as inhibition of N-dansyl-Tyr-Val-Gly amidation
[6] = molecular target: T1, Peptidylglycine alpha-amidating monooxygenase (Rattus norvegicus); experiment: Inhibition of rat recombinant peptidylglycine alpha-amidating monooxygenase in presence of DMSO

Row | SMILES | Vmax(app) [1] [s⁻¹] | Ratio [2] | Activity [3] | further results
1 | O=C(O)CNC(=O)CCCCc1ccccc1 | 12 | 7.6 ×10⁴ /M/s | 12 | –
2 | O=C(NC(CSC(=O)c1ccccc1)C(=O)O)c1ccccc1 (single isomer, unassigned) | – | – | – | inhibition [4]: < 5%
3 | Nc1ccccc1C(=O)NCC(=O)O | 4.2 | 2.9 ×10³ /M/s | 0.5 | –
4 | O=C(O)CNC(=O)CCCCCc1ccccc1 | 11 | 2 ×10⁵ /M/s | 32 | –
5 | CC(C)(C)OC(=O)NCC(=O)O | 6.3 | 1.7 ×10³ /M/s | 0.3 | –
6 | CCCCCCCCCCCC(=S)SCC(=O)O | – | – | – | inhibition [4]: < 5%
7 | O=C(O)CNC(=O)SCc1ccccc1 | 0.69 | 1.2 ×10⁴ /M/s | 1.9 | –
8 | O=C(O)CONC(=O)c1ccccc1 | – | – | – | inhibition [4]: < 5%
9 | O=C(NO)c1ccccc1O | – | – | – | inhibition [4]: < 5%
10 | O=C(O)CSC(=S)c1ccccc1 | – | – | – | Kis [5]: 39 µM; Kis [6]: 49 µM; inhibition [4]: < 5%
11 | O=C(N[C@H](CO)C(=O)O)c1ccccc1 | – | – | – | inhibition [4]: < 5%
12 | O=C(O)CNC(=O)CCCCCCCc1ccccc1 | 8 | 7.6 ×10⁴ /M/s | 12 | –
13 | O=C(O)CNC(=O)OCc1ccccc1 | 8.6 | 1.5 ×10⁴ /M/s | 2.4 | –
14 | CC(=O)N[C@H](C)C(=O)O | 1.3 | 0.95 M⁻¹ s⁻¹ | – | –
15 | O=C(O)CNC(=O)c1ccccc1O | 4.9 | 7.1 ×10³ /M/s | 1.1 | –
16 | O=C(O)COC(=O)Nc1ccccc1 | – | – | – | inhibition [4]: < 5%
17 | COc1ccc(C(=O)NCC(=O)O)cc1 | 5.3 | 6.4 ×10³ /M/s | 1 | –
18 | O=C(O)CNC(=O)c1ccco1 | 7.5 | 2.8 ×10³ /M/s | 0.5 | –
19 | O=C(O)CNC(=O)/C=C/c1ccco1 | 3.4 | 2.8 ×10³ /M/s | 0.45 | –
20 | CC(C)[C@H](NC(=O)[C@H](Cc1ccc(O)cc1)NS(=O)(=O)c1cccc2c(N(C)C)cccc12)C(=O)N[C@H](C)C(=O)O (Dansyl-Tyr-Val-[dA]-OH) | 0.91 | 3 ×10⁴ /M/s | – | –
21 | O=C(O)CNC(=O)c1ccc([N+](=O)[O-])cc1 | 4.2 | 8.9 ×10³ /M/s | 1.4 | –
22 | O=C(O)CNC(=O)CNC(=O)CCl (ClAc-Gly-Gly-OH) | 8.9 | 2.1 ×10⁴ /M/s | 3.3 | –
23 | O=C(O)CNC(=O)c1ccc(Br)cc1 | 2.5 | 4.9 ×10³ /M/s | 0.8 | –
24 | O=C(O)CNC(=O)[C@@H]1CCC(=O)N1 ([pGlu]-Gly-OH) | 9.3 | 3 ×10⁴ /M/s | 4.8 | –

Row | SMILES | Vmax(app) [1] [s⁻¹] | Ratio [2] | Activity [3] | further results
25 | O=C(O)CNC(=O)c1cccs1 | 9.3 | 6 ×10³ /M/s | 1 | –
26 | Cc1cccc(C(=O)NCC(=O)O)c1 | 6.4 | 4.7 ×10³ /M/s | 0.8 | –
27 | CCCc1ccc(C(=O)NCC(=O)O)cc1 | 5.1 | 4.2 ×10³ /M/s | 0.7 | –
28 | O=C(NCC[C@H](O)C(=O)O)OCc1ccccc1 | – | – | – | inhibition [4]: < 5%
29 | O=C(O)CSC(=S)Nc1ccccc1 | – | – | – | IC50 [4]: 3.5 mM
30 | CC(C)CCC(=O)NCC(=O)O | 6.6 | 2.3 ×10⁴ /M/s | 3.7 | –
31 | Nc1ccc(C(=O)NCC(=O)O)cc1 | 5.6 | 2.2 ×10³ /M/s | 0.4 | –
32 | O=C(O)CCSC(=S)Nc1ccccc1 | – | – | – | inhibition [4]: < 5%
33 | O=C(O)CNC(=O)/C=C/c1ccccc1 | 8.4 | 3.6 ×10⁴ /M/s | 5.8 | –
34 | O=C(O)CNC(=O)c1ccc(Cl)cc1 | 4.1 | 6.6 ×10³ /M/s | 1.1 | –
35 | CC(=O)NCC(=O)NCC(=O)O | 8.9 | 5.9 ×10³ /M/s | 1 | –
36 | CC(SC(=S)c1ccccc1)C(=O)O (racemic) | – | – | – | inhibition [4]: < 5%
37 | CC(C#N)(CCC(=O)O)SC(=S)c1ccccc1 (stereo not given) | – | – | – | inhibition [4]: < 5%
38 | O=C(O)CNCc1ccccc1 | – | – | – | inhibition [4]: < 5%
39 | CC(C)C[C@H](NC(=O)[C@@H]1CCCN1)C(=O)NCC(=O)NO (H-Pro-Leu-Gly-{NHOH}) | – | – | – | inhibition [4]: < 5%
40 | NCC(=O)NNC(=O)OCc1ccccc1 | – | – | – | inhibition [4]: < 5%
41 | O=C(O)CNC(=S)Nc1ccccc1 | – | – | – | inhibition [4]: < 5%
42 | O=C(O)CNC(=O)c1cccnc1 | – | – | 0.7 | –
43 | CC(C)(C)OC(=O)NCC(=O)NCC(=O)O (Boc-Gly-Gly-OH) | 7.5 | 2.5 ×10⁴ /M/s | 4 | –
44 | O=C(O)CNC(=O)c1c(F)cccc1F | 4.3 | 2.3 ×10² /M/s | 0.04 | –
45 | O=C(O)CSc1ccccc1 | – | – | – | inhibition [4]: < 5%
46 | Cc1ccc(C(=O)NCC(=O)O)cc1 | 5.7 | 3.2 ×10³ /M/s | 0.5 | –
47 | O=C(O)CNC(=O)CCc1ccccc1 | 9.9 | 1.1 ×10⁴ /M/s | 1.8 | –
48 | Cc1ccccc1C(=O)NCC(=O)O | 7.9 | 1.8 ×10³ /M/s | 0.3 | –

Row | SMILES | Vmax(app) [1] [s⁻¹] | Ratio [2] | Activity [3] | further results
49 | O=C(O)CNC(=O)c1ccc(O)cc1 | 5.8 | 3.5 ×10³ /M/s | 0.6 | –
50 | O=C(O)CNC(=O)c1ccccc1I | 3.1 | 9.1 ×10² /M/s | 0.1 | –
51 | CC(NC(=S)c1ccccc1)C(=O)O (stereo not given) | – | – | – | inhibition [4]: < 5%
52 | O=C(O)CNC(=O)CSc1ccccc1 | 4.6 | 2.5 ×10⁴ /M/s | 4 | –
53 | COC(=O)CNC(=O)[C@@H](NC(=O)[C@H](Cc1ccc(O)cc1)NS(=O)(=O)c1cccc2c(N(C)C)cccc12)C(C)C (Dansyl-Tyr-Val-Gly-OMe) | – | – | – | Kis [5]: 54 µM
54 | O=C(O)CNC(=O)c1cccc(Cl)c1 | 7.8 | 3.6 ×10³ /M/s | 0.6 | –
55 | CC(Cc1ccccc1)C(=O)NCC(=O)O (stereo not given) | 18 | 4.3 ×10³ /M/s | 0.69 | –
56 | O=C(O)CNC(=S)Cc1ccccc1 | 2.4 | 1 ×10⁵ /M/s | 16 | –
57 | C[C@@H](NC(=O)c1ccccc1)C(=O)O | 0.27 | 3.2 M⁻¹ s⁻¹ | – | –
58 | O=C(O)CNC(=O)C1CC1c1ccccc1 (stereo not given) | 10 | 1.1 ×10⁴ /M/s | 1.8 | –
59 | O=C(O)CNC(=O)c1ccc(C(F)(F)F)cc1 | 2.8 | 3.6 ×10³ /M/s | 0.6 | –
60 | O=C(O)CNC(=O)CCCc1ccccc1 | 11 | 7 ×10⁴ /M/s | 11 | –
61 | O=C(O)CNC(=S)CCc1ccccc1 | 1.6 | 4.2 ×10⁴ /M/s | 6.8 | –
62 | O=C(O)CNC(=O)Nc1ccccc1 | 9.7 | 2.7 ×10⁴ /M/s | 4.4 | –
63 | O=C(O)CNC(=O)CNC(=O)c1ccc([N+](=O)[O-])cc1 | 8.7 | 7.6 ×10⁴ /M/s | 12 | –
64 | Cc1ccc(C(=S)SCC(=O)O)cc1 | – | – | – | inhibition [4]: < 5%
65 | CCc1ccc(C(=O)NCC(=O)O)cc1 | 3.6 | 3.1 ×10³ /M/s | 0.5 | –
66 | O=C(O)CNC(=O)CNC(=O)c1ccccc1 (Bz-Gly-Gly-OH) | 12 | 1.6 ×10⁵ /M/s | 26 | –
67 | O=C(O)CSC(=S)CCc1ccccc1 | – | – | – | Kis [5]: 9.4 µM; Kis [6]: 30 µM; inhibition [4]: < 5%
68 | O=C(O)CNC(=O)CNC(=O)CNC(=O)c1ccccc1 (Bz-Gly-Gly-Gly-OH) | 8.8 | 2.9 ×10⁴ /M/s | 4.7 | –
69 | CC(C)SCC(=O)NCC(=O)O | 1.8 | 8.2 ×10³ /M/s | 1.3 | –
70 | CC(=O)NCC(=O)O | – | – | 0.1 | –
